{
  "source": "ChEMBL document CHEMBL4028886",
  "about": "(J Med Chem, 2017)",
  "key": {"Rattus norvegicus [1]": {"system": "Rattus norvegicus", "experiment": "Neurotoxicity in Sprague-Dawley rat assessed as limb tone score at 10 mg/kg, ip administered 30 mins prior to test (reference value: 3.3 +/- 0.6749)", "type": "toxicity, organism-based", "settings": "in vivo, 0.5 h"}, "Rattus norvegicus [2]": {"system": "Rattus norvegicus", "experiment": "Neurotoxicity in Sprague-Dawley rat assessed as effect on immobility time at 10 mg/kg, ip administered 30 mins prior to test by forced swim test relative to control", "type": "toxicity, organism-based", "settings": "in vivo, 0.5 h", "summary_of_the_method": "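Male Sprague–Dawley rats, 10 per group, dosed 10 mg/kg ip daily for 10 days and 30 min before testing. DMSO vehicle controls. Forced swim in a cylinder 18 cm diameter with 23 cm water at 25 °C. 15 min pretest, then a 5 min test 24 h later. Immobility duration scored over the 5 min.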"}, "Rattus norvegicus [3]": {"system": "Rattus norvegicus", "experiment": "Neurotoxicity in Sprague-Dawley rat assessed as effect on total distance traveled at 10 mg/kg, ip administered 30 mins prior to test by elevated plus maze test relative to control", "type": "toxicity, organism-based", "settings": "in vivo, 0.5 h", "summary_of_the_method": "(§1)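 Male Sprague–Dawley rats, 10 per group, dosed 10 mg/kg ip daily for 10 days and 30 min before testing. DMSO vehicle controls. Elevated plus maze, rats placed centrally and video-tracked. Recorded: time in closed and open arms, arm entries, path length.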"}, "Rattus norvegicus [4]": {"system": "Rattus norvegicus", "experiment": "Neurotoxicity in Sprague-Dawley rat assessed as effect on large movements at 10 mg/kg, ip administered 30 mins prior to test by open field test relative to control", "type": "toxicity, organism-based", "settings": "in vivo, 0.5 h", "summary_of_the_method": "(§2)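 Male Sprague–Dawley rats, 10 per group, given 10 mg/kg ip daily for 10 days and 30 min before each test. DMSO vehicle group as control. Open field arena 100 × 100 cm with 40 cm walls. Animals video-tracked for 10 min.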"}, "Rattus norvegicus [5]": {"system": "Rattus norvegicus", "experiment": "Neurotoxicity in Sprague-Dawley rat assessed as finger approach score at 10 mg/kg, ip administered 30 mins prior to test (reference value: 1.4 +/- 1.350)", "type": "toxicity, organism-based", "settings": "in vivo, 0.5 h"}, "[6]": {"target": "Sodium-dependent dopamine transporter (Homo sapiens, UniProt Q01959)", "sequence (Q01959 whole entry)": "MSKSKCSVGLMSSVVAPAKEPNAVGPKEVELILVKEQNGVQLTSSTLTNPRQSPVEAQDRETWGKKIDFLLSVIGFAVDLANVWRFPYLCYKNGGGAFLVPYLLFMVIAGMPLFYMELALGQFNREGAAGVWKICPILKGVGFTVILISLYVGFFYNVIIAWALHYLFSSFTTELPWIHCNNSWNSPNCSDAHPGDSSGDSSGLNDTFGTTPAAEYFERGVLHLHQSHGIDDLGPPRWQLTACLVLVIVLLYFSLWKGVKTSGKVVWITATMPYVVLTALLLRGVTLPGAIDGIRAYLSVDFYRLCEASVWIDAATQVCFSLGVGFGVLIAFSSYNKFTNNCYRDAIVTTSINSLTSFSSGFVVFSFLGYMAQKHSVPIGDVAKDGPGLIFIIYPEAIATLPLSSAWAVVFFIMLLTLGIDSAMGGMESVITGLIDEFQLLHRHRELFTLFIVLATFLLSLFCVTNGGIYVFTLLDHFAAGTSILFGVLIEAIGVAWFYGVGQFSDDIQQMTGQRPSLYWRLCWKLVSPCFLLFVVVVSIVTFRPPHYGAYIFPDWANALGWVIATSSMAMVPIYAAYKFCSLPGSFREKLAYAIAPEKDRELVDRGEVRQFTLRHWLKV", "experiment": "Displacement of [3H]WIN 35,428 from human DAT expressed in HEK293 cells at 1 and 3 uM after 30 mins in presence of increasing concentration of cocaine by liquid scintillation counting", "type": "cell-based", "summary_of_the_method": "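Intact HEK-DAT cells on PDL-coated plates, in binding buffer (HEPES, NaCl, KCl, CaCl2, MgCl2, 10 μM ZnCl2, glucose, pH 7,3). Incubated with ~10 nM [3H]WIN 35,428, fixed concentrations of test compound and cocaine 0.001–1 μM, 30 min at 25 °C. Nonspecific binding defined with 30 μM mazindol. Cells lysed in 1% SDS and counted by scintillation. Reciprocal of bound (fmol) plotted against cocaine concentration as Dixon plot. Three experiments in triplicate, mean ± SD.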"}, "Rattus norvegicus [7]": {"system": "Rattus norvegicus", "experiment": "Neurotoxicity in Sprague-Dawley rat assessed as effect on distance traveled in closed arms at 10 mg/kg, ip administered 30 mins prior to test by elevated plus maze test relative to control", "type": "toxicity, organism-based", "settings": "in vivo, 0.5 h", "summary_of_the_method": "as §1"}, "Rattus norvegicus [8]": {"system": "Rattus norvegicus", "experiment": "Neurotoxicity in Sprague-Dawley rat assessed as locomotor activity score at 10 mg/kg, ip administered 30 mins prior to test (reference value: 2.6 +/- 0.9661)", "type": "toxicity, organism-based", "settings": "in vivo, 0.5 h"}, "Rattus norvegicus [9]": {"system": "Rattus norvegicus", "experiment": "Neurotoxicity in Sprague-Dawley rat assessed as effect on time spent on revolving rod at 10 mg/kg, ip administered 30 mins prior to test by rotarod test relative to control", "type": "toxicity, organism-based", "settings": "in vivo, 0.5 h", "summary_of_the_method": "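Male Sprague–Dawley rats, 10 per group, dosed 10 mg/kg ip daily for 10 days and 30 min before testing. DMSO vehicle controls. Rotarod, time spent on the revolving rod recorded.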"}, "Rattus norvegicus [10]": {"system": "Rattus norvegicus", "experiment": "Neurotoxicity in Sprague-Dawley rat assessed as grip strength score at 10 mg/kg, ip administered 30 mins prior to test (reference value: 2.4 +/- 1.265)", "type": "toxicity, organism-based", "settings": "in vivo, 0.5 h"}, "Rattus norvegicus [11]": {"system": "Rattus norvegicus", "experiment": "Neurotoxicity in Sprague-Dawley rat assessed as visual placing score at 10 mg/kg, ip administered 30 mins prior to test (reference value: 1.9 +/- 0.3162)", "type": "toxicity, organism-based", "settings": "in vivo, 0.5 h"}, "Rattus norvegicus [12]": {"system": "Rattus norvegicus", "experiment": "Neurotoxicity in Sprague-Dawley rat assessed as effect on time spent in the left closed arm at 10 mg/kg, ip administered 30 mins prior to test by elevated plus maze test relative to control", "type": "toxicity, organism-based", "settings": "in vivo, 0.5 h", "summary_of_the_method": "as §1"}, "Rattus norvegicus [13]": {"system": "Rattus norvegicus", "experiment": "Neurotoxicity in Sprague-Dawley rat assessed as pinna reflex score at 10 mg/kg, ip administered 30 mins prior to test (reference value: 1.2 +/- 1.033)", "type": "toxicity, organism-based", "settings": "in vivo, 0.5 h"}, "Rattus norvegicus [14]": {"system": "Rattus norvegicus", "experiment": "Neurotoxicity in Sprague-Dawley rat assessed as effect on distance traveled in open arms at 10 mg/kg, ip administered 30 mins prior to test by elevated plus maze test relative to control", "type": "toxicity, organism-based", "settings": "in vivo, 0.5 h", "summary_of_the_method": "as §1"}, "Rattus norvegicus [15]": {"system": "Rattus norvegicus", "experiment": "Neurotoxicity in Sprague-Dawley rat assessed as limb rotation score at 10 mg/kg, ip administered 30 mins prior to test (reference value: 3.3 +/- 0.4830)", "type": "toxicity, organism-based", "settings": "in vivo, 0.5 h"}, "Rattus norvegicus [16]": {"system": "Rattus norvegicus", "experiment": "Neurotoxicity in Sprague-Dawley rat assessed as effect on resting time at 10 mg/kg, ip administered 30 mins prior to test by open field test relative to control", "type": "toxicity, organism-based", "settings": "in vivo, 0.5 h", "summary_of_the_method": "as §2"}, "Rattus norvegicus [17]": {"system": "Rattus norvegicus", "experiment": "Neurotoxicity in Sprague-Dawley rat assessed as effect on time spent at the margin at 10 mg/kg, ip administered 30 mins prior to test by open field test relative to control", "type": "toxicity, organism-based", "settings": "in vivo, 0.5 h", "summary_of_the_method": "as §2"}, "Rattus norvegicus [18]": {"system": "Rattus norvegicus", "experiment": "Neurotoxicity in Sprague-Dawley rat assessed as effect on time spent in the left open arm at 10 mg/kg, ip administered 30 mins prior to test by elevated plus maze test relative to control", "type": "toxicity, organism-based", "settings": "in vivo, 0.5 h", "summary_of_the_method": "as §1"}, "Rattus norvegicus [19]": {"system": "Rattus norvegicus", "experiment": "Neurotoxicity in Sprague-Dawley rat assessed as effect on time spent in open arm at 10 mg/kg, ip administered 30 mins prior to test by elevated plus maze test relative to control", "type": "toxicity, organism-based", "settings": "in vivo, 0.5 h", "summary_of_the_method": "as §1"}, "[20]": {"target": "Sodium-dependent noradrenaline transporter (Homo sapiens, UniProt P23975)", "sequence (P23975 whole entry)": "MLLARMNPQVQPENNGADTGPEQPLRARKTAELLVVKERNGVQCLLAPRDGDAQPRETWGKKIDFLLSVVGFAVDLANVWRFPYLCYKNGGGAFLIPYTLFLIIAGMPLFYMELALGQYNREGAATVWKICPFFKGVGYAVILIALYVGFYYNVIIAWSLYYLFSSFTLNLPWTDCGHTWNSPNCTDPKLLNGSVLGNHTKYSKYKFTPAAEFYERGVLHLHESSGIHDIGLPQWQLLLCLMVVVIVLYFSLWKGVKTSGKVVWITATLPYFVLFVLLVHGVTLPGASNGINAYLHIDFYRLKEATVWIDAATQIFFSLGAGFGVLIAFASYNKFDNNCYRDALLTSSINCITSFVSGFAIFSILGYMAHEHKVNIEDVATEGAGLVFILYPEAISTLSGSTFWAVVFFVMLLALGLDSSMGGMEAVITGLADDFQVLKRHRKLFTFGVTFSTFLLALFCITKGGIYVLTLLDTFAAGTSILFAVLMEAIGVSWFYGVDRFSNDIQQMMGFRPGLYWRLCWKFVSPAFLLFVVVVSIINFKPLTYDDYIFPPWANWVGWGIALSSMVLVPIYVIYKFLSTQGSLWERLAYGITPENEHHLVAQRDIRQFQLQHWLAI", "experiment": "Inhibition of re-uptake of [3H]MPP+ at human NET expressed in HEK293 cells preincubated for 5 mins followed by […] addition measured after 3 min by liquid scintillation counting", "type": "cell-based", "settings": "hek293", "summary_of_the_method": "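HEK293 cells stably expressing human DAT or NET, seeded on PDL-coated plates 24 h before. Preincubated 5 min in Krebs–HEPES buffer pH 7.3 with compound at 0.001 μM to 1 mM (DMSO stock diluted in buffer). Substrate then added: 0.2 μM [3H]dopamine for DAT, 1 min; 0.05 μM [3H]MPP+ for NET, 3 min. Room temperature. Uptake stopped with ice-cold buffer. Cells lysed in 1% SDS and counted by scintillation. Unspecific uptake defined with 10 μM mazindol. IC50 by nonlinear regression.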"}, "Rattus norvegicus [21]": {"system": "Rattus norvegicus", "experiment": "Neurotoxicity in Sprague-Dawley rat assessed as effect on number of crossings of the center at 10 mg/kg, ip administered 30 mins prior to test by open field test relative to control", "type": "toxicity, organism-based", "settings": "in vivo, 0.5 h", "summary_of_the_method": "as §2"}, "Rattus norvegicus [22]": {"system": "Rattus norvegicus", "experiment": "Neurotoxicity in Sprague-Dawley rat assessed as body position score at 10 mg/kg, ip administered 30 mins prior to test (reference value: 1.8 +/- 0.4216)", "type": "toxicity, organism-based", "settings": "in vivo, 0.5 h"}, "Rattus norvegicus [23]": {"system": "Rattus norvegicus", "experiment": "Neurotoxicity in Sprague-Dawley rat assessed as tail elevation score at 10 mg/kg, ip administered 30 mins prior to test (reference value: 2.2 +/- 0.6325)", "type": "toxicity, organism-based", "settings": "in vivo, 0.5 h"}, "Rattus norvegicus [24]": {"system": "Rattus norvegicus", "experiment": "Neurotoxicity in Sprague-Dawley rat assessed as pelvic elevation score at 10 mg/kg, ip administered 30 mins prior to test (reference value: 3.8 +/- 0.6325)", "type": "toxicity, organism-based", "settings": "in vivo, 0.5 h"}, "Rattus norvegicus [25]": {"system": "Rattus norvegicus", "experiment": "Neurotoxicity in Sprague-Dawley rat assessed as toe pinch score at 10 mg/kg, ip administered 30 mins prior to test (reference value: 1.8 +/- 0.6325)", "type": "toxicity, organism-based", "settings": "in vivo, 0.5 h"}},
  "note": "Activity calls are given as the source filed them. No cut-off for these calls is given here.",
  "data": [
    {"smiles": "[O-][S+](Cc1cccs1)C(c1ccccc1)c1ccccc1", "note": "(stereo not given)", "values": [
      {"measurement": "Activity", "setting": "Rattus norvegicus [1]", "result": 3.5},
      {"measurement": "Activity", "setting": "Rattus norvegicus [2]", "result": "Non-Toxic"},
      {"measurement": "Activity", "setting": "Rattus norvegicus [3]", "result": "Non-Toxic"},
      {"measurement": "Activity", "setting": "Rattus norvegicus [4]", "result": "Non-Toxic"},
      {"measurement": "Activity", "setting": "Rattus norvegicus [5]", "result": 1.4},
      {"measurement": "inhibition", "setting": "[6]", "result": "Active"},
      {"measurement": "Activity", "setting": "Rattus norvegicus [7]", "result": "Non-Toxic"},
      {"measurement": "Activity", "setting": "Rattus norvegicus [8]", "result": 2.6},
      {"measurement": "Activity", "setting": "Rattus norvegicus [9]", "result": "Non-Toxic"},
      {"measurement": "Activity", "setting": "Rattus norvegicus [10]", "result": 3},
      {"measurement": "Activity", "setting": "Rattus norvegicus [11]", "result": 1.7},
      {"measurement": "Activity", "setting": "Rattus norvegicus [12]", "result": "Non-Toxic"},
      {"measurement": "Activity", "setting": "Rattus norvegicus [13]", "result": 1.4},
      {"measurement": "Activity", "setting": "Rattus norvegicus [14]", "result": "Non-Toxic"},
      {"measurement": "Activity", "setting": "Rattus norvegicus [15]", "result": 3.4},
      {"measurement": "Activity", "setting": "Rattus norvegicus [16]", "result": "Non-Toxic"},
      {"measurement": "Activity", "setting": "Rattus norvegicus [17]", "result": "Non-Toxic"},
      {"measurement": "Activity", "setting": "Rattus norvegicus [18]", "result": "Non-Toxic"},
      {"measurement": "Activity", "setting": "Rattus norvegicus [19]", "result": "Non-Toxic"},
      {"measurement": "IC50", "setting": "[20]", "result": "Not Active"},
      {"measurement": "Activity", "setting": "Rattus norvegicus [21]", "result": "Non-Toxic"},
      {"measurement": "Activity", "setting": "Rattus norvegicus [22]", "result": 1.9},
      {"measurement": "Activity", "setting": "Rattus norvegicus [23]", "result": 1.8},
      {"measurement": "Activity", "setting": "Rattus norvegicus [24]", "result": 3.6},
      {"measurement": "Activity", "setting": "Rattus norvegicus [25]", "result": 1.6}
    ]}
  ]
}
